Tested on: E. coli UTI89 capsule, orcinol OD572
Experiment: E. coli capsule biogenesis inhibitors, orcinol readout, confirmation, orthogonal assay, orcinol colorimetric, UTI89 strain, 100 µM (AID 504733)
Settings: at 100 µM; hits give low values
How it was run: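 System: UPEC UTI89 or ΔkpsM mutant bacteria / Controls: no-compound cultures and ΔkpsM mutant / Compound dosing: one 100 µM compound dose / Signal: orcinol colorimetric reaction, absorbance at 572 nm / Times: acid hydrolysis of precipitated polysaccharide 1 h at 80 °C, pH 2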

SMILES	capsule formation [%]
O=C(ONc1ccc(N=NC(=O)c2ccccc2O)cc1)c1ccccc1	16
CC1=NN2C(=N)/C(=C\c3ccc(SCc4ccco4)o3)C(=O)N=C2S1	20.2
O=C(NCc1cc([N+](=O)[O-])ccc1O)c1cccnc1Sc1ccccc1Cl	18.6
CCOc1ccc(-c2cc(NC(=O)c3c(F)cccc3F)c(C(=O)O)s2)cc1	9.04
O=C(Nc1ccncc1)c1ccc2ncsc2c1	19.1
COc1ccc2nc(NC(=O)c3ccc(Br)s3)sc2c1	24.5

— PubChem BioAssay AID504733 (Southern Research Specialized Biocontainment Screening …, 2011)
